An excerpt weighted towards active compounds, which were near 5.9% of everything screened.
Cav32 inh – human Cav3.2 channel inhibition, primary screen; B-score at 10 µM; hit rate 4% among 100,000; O95180; Cav3.2-expressing cells, Fluo-4 calcium fluorescence FDSS; stronger effect = lower value;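 active = single-dose well whose peak fluorescence ratio is a statistical outlier from its plate by either plate-standardised score or position-corrected B-score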
Measles CPE – protection of cells from measles virus. Measles virus-infected cells, CPE protection, absorbance. protection (pct of control), % at 4 µM. hit rate 1.5% among 140,000. AID 841; in the data active = protection mostly above about 24%, no sharp cut-off; inactive = mostly below about 26%
DAT uptake mod – changed human dopamine transporter uptake under cocaine IC80. Q01959. LLC-PK1 hDAT cells, [14C]-dopamine uptake with cocaine IC80; actives deviate in either direction. B-score at 10 µM. hit rate 1.3% among 110,000;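 active = Z score or B-score, a plate-position-corrected score, falls beyond the plate's 99.7% confidence bounds, in either direction; inactive = both scores lie inside the 99.7% bounds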;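 also: scored against the spread of the other compound wells on the same plate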
Target sequence (Q01959 whole entry, looked up): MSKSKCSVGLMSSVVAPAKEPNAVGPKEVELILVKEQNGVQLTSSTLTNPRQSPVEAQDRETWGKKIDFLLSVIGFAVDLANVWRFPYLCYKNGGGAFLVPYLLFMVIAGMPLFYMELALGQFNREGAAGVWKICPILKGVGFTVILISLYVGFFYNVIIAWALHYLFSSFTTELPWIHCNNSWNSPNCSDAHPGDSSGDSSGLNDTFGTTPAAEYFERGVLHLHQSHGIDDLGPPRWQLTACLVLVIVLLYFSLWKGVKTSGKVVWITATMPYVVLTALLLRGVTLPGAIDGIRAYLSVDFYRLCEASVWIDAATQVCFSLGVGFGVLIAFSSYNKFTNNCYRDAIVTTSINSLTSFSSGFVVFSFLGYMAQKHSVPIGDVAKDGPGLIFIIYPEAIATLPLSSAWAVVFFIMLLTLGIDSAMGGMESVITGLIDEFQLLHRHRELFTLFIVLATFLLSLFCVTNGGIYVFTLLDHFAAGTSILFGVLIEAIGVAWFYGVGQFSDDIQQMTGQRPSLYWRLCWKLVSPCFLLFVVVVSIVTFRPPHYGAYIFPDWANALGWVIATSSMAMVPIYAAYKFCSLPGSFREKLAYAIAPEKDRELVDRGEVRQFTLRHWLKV
Phagocytosis inh – macrophage phagocytosis inhibition | J774A.1 macrophage IgG-bead phagocytosis, imaging | inhibition, % at 5 µM | hit rate 0.07% among 110,000 | AID 1029;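 active = inhibition above the mean of the plate negative controls plus 5 SD, cut at about 13% in these data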;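 also: phagocytic index as fraction of beads internalized from green versus red external bead signal; plate controls were DMSO negative control for no effect and cytochalasin-D positive control for full effect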
HIV Rev-RRE inh – HIV Rev-RRE protein-RNA interaction inhibition. P05866. Rev peptide-RRE RNA binding, FRET. inhibition, % at 8 µM. hit rate 0.79% among 97,000;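 active = inhibition above the screen-wide mean plus 3 SD, cut at about 35% in these data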;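 also: 0% = median DMSO wells and 100% = median Neomycin B control wells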
Target sequence (P05866 whole entry, looked up): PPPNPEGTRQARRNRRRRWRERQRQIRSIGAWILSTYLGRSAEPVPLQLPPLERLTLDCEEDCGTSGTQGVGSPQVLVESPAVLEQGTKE
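System: Cy5-labelled duplex RRE RNA binding fluorescein-labelled HIV Rev peptide; Signal: fluorescein-to-Cy5 FRET, 480 nm excitation; Also added: labelled Rev peptide; Compound: one concentration, 8 µM nominal; Buffer or medium: HEPES pH 7.5 salt buffer with EDTA; Read-out: % inhibition of FRET ratio versus controls; Schedule: 5 min preincubation and 15 min binding, 25 °C.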
PTK2B oligo ant – antagonists of human Pyk2 oligomerization. Q293 cells, Pyk2 FERM NanoBiT luminescence; stronger effect = lower value. hit rate 0.83% among 99,000. AID 1347419. z-score (the deposit names both 25 µM and 10 µM);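 active = Z-score of -3 or lower, scaled per plate to the spread of control and sample wells; inactive = z-score above -3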;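 also: negative z-score means lost luminescence so less FERM oligomerization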
* marks the source's active call; other numbers are inactive results; / = no result shown.

SMILES	Cav32 inh	Measles CPE	DAT uptake mod	Phagocytosis inh	HIV Rev-RRE inh	PTK2B oligo ant
COc1ccc(CN(C(=O)CSc2nnc(-c3ccc(F)cc3)o2)c2ccc(F)cc2)cc1	-6.52*	15.4	0.331	-0.5	/	-2.13
CC(C)n1c(O)c(N=NC(=O)c2ccccc2NS(=O)(=O)c2cccs2)c2ccccc21	/	6.8	/	0.8	/	/
C#CCOCCOCCOCCNc1nc(N2CCN(C(=O)C([C@@H](C)CC)n3cc(C(N)Cc4ccc(O)cc4)nn3)CC2)nc(N2CCN(C(=O)[C@H](CCC(=O)O)n3cc(C(N)[C@H](C)CC)nn3)CC2)n1 (some centres not stated)	1.18	/	-1.66	/	/	/
CCn1c(SCC(=O)Nc2cc(C)on2)nc2c(c1=O)SC(C)C2 (configuration not stated)	1.71	12.6	-1.09	0.2	7.1	-0.7
COc1ccc(NC(=O)CCCCn2c(=O)[nH]c3ccccc3c2=O)cc1	0.185	10.1	-7.72*	1.4	-1.1	-1.18
O=C1c2[nH]nc(-c3ccccc3O)c2C(c2ccccc2F)N1Cc1ccco1 (configuration not stated)	-3.9	6.9	-0.465	0.8	12.0	-3.41*
COc1ccc(N(C(=O)Cn2cnc3ccccc32)C(C(=O)NC2CCCCC2)c2ccccc2)cc1 (configuration not stated)	-3.49*	3.4	0.226	-0.3	1.2	0.47
Cc1ccc(S(=O)(=O)/N=C2/NC(=O)/C(=C/c3ccc(Br)o3)S2)cc1	/	24.6*	/	-1.1	/	/
COc1ccc(C(c2nnnn2Cc2ccccc2)N2CCN(c3nc4ccccc4s3)CC2)cc1 (configuration not stated)	-4.83*	11.6	-0.492	-0.4	/	-4.09*
Cc1ccc(C)c(/C(O)=C2\C(=O)C(=O)N(CCCn3ccnc3)C2c2cccnc2)c1 (configuration not stated)	0.168	16.0	-1.03	/	-1.0	0.41
Cn1cnnc1SCC(=O)Nc1ccccc1	0.709	17.5	-0.0422	/	11.6	/
O=C(CS(=O)(=O)Cc1ccccc1)Nc1ccc(S(=O)(=O)N2CCCCCC2)cc1	-7.14*	2.3	1.34	0.6	15.2	-0.7
Cc1ccc(C)c(NC(=S)NNC(=O)c2csc3c2CCCC3)c1	-5.31*	38.5	0.704	/	2.9	0.4
CCCC(=O)C1=C(O)C(C(=O)OC)C(C)(C)CC1=Nc1ccc(N)cc1 (configuration not stated)	0.484	0.3	-0.0157	-2.8	3.5	-0.41
Fc1ccc(-c2csc3ncnc(N4CCc5ccccc5C4)c23)cc1	/	6.4	/	0.3	/	/
Cc1c(Cl)cccc1NC(=O)CCC(=O)NNC(=O)c1ccccc1	/	13.3	/	-5.9	/	/
O=C(COc1ccc(F)cc1Br)NCc1ccccn1	0.238	16.6	0.87	-1.3	4.2	0.1
Cc1ccccc1NS(=O)(=O)c1cc(C(=O)Nc2cccc(N(C)S(C)(=O)=O)c2)ccc1C	-2.99	5.9	2	-3.0	11.5	-3.03*
O=S(=O)(c1ccc2c(c1)OCCO2)N1CCC(c2nc3ccc(Cl)cc3[nH]2)CC1	-2.41	18.0	1.81	0.2	22.6	-3.37*
Cc1ccc(S(=O)(=O)NCCc2ccncc2)cc1	-0.0354	8.5	-0.598	-2.2	8.6	0.24
CCN(CC)S(=O)(=O)c1ccc(N=Nc2c(C)[nH]n(C(N)=S)c2=O)cc1	0.285	23.5	-2.96*	/	-3.7	-1.15
Oc1ccccc1-c1nc(N2CCCC2)c2ccccc2n1	0.955	9.3	-0.469	0.2	1.4	0.06
Cc1cccc(-c2noc(CN(C(=O)c3c(-c4ccccc4Cl)noc3C)C(C)C)n2)c1	-5.04*	6.6	0.474	-0.3	3.2	/
COc1ccc(C2C=C(c3ccccc3)Nc3nnnn32)cc1 (configuration not stated)	-0.131	6.2	-0.756	-0.5	13.7	0.16
C[C@H](NC(=O)c1nc[nH]c1C(=O)N[C@@H](CCCCNC(=O)OC(C)(C)C)C(=O)OC(C)(C)C)C(=O)OC(C)(C)C	-2.59	/	1.63	/	/	/
SMILES	Cav32 inh	Measles CPE	DAT uptake mod	Phagocytosis inh	HIV Rev-RRE inh	PTK2B oligo ant
CCCCSc1ncc(C(=O)OCC)c(N)n1	-4.59*	7.8	0.85	/	9.5	-0.74
CCCc1cc2c(=O)c(-c3ccc4c(c3)OCCO4)c(C)oc2cc1OS(C)(=O)=O	0.223	3.9	2.76*	-0.2	10.9	-2.43
Cc1ccc(NC(=O)c2cc(S(=O)(=O)N3CCOCC3)ccc2F)c(C)c1	0.164	3.5	0.864	-0.2	/	0.47
COCCN1C(=O)N[C@@H](c2ccc(Br)cc2)C(C(C)=O)=C1C	-1.04	11.2	-0.315	/	/	/
CN(C)S(=O)(=O)c1ccc(Cl)c(NC(=O)c2ccncc2)c1	/	8.5	/	-6.6	/	/
COc1ccc(/C=N/NC(=O)CC2N=C(Cc3ccccc3)NNC2=O)cc1OC (configuration not stated)	/	27.8*	/	-4.2	/	/
CCOC(=O)C1CCN(c2nc3ccccc3nc2C(C#N)C(=O)OC(C)COC)CC1 (configuration not stated)	-4.38*	7.1	0.331	-0.2	/	-2.95
COc1cccc([C@@H]2Oc3ccc(OC)cc3C(=O)[C@H]2OC(=O)NCc2ccc3c(c2)OCO3)c1	/	8.0	/	/	/	/
Cc1ccc(-c2noc(CCC(=O)NCCN3CCOCC3)n2)cc1	0.564	18.9	-0.197	4.0	0.5	1.75
O=S(=O)(c1ccc2c(c1)OCCO2)N1CCC(c2nc3ccccc3s2)CC1	-0.00897	5.0	0.0327	-0.5	-3.2	-3.15*
Cc1[nH]nc(-c2ccc(O)c(C)c2O)c1Oc1ccccc1	-4.76	3.6	0.895	0.8	1.1	-3.37*
O=C(/C=C/c1ccc(O)c(O)c1)O[C@H](Cc1ccc(O)c(O)c1)C(=O)O	0.787	/	-1.27	/	/	/
COc1ccc(C(c2nnnn2C2CCCCC2)N2CCN(c3ccccc3)CC2)cc1 (configuration not stated)	/	/	/	-0.2	0.0	/
CCOC(=O)c1ccc(NCn2c(=O)oc3ccccc32)cc1	-0.487	5.3	-0.504	-1.3	54.8*	1.85
COc1ccc(NC(=O)CN2CCN(c3nc(-c4cccc(OC)c4)cs3)CC2)cc1	-1.15	4.0	2.45	/	-2.7	-0.37
Cc1ccc(Cn2c(SCC(=O)N/N=C/c3ccc(C)o3)nc3ccccc32)cc1	-10.1*	15.9	0.414	/	4.5	-1.02
Cc1cccc(NC(=O)Cn2c(/C=C/c3ccccc3)nc3ccccc32)c1	/	3.3	/	-3.9	/	/
Cc1ccccc1NC(=O)C1(NC(=O)c2cccc(N3C(=O)CSC3c3ccccc3)c2)CCCCC1 (configuration not stated)	-10.1*	5.8	-0.808	-1.0	-4.8	-0.21
CC(C)(C)C1CCc2c(sc(NC(=O)c3cccs3)c2C(N)=O)C1 (configuration not stated)	-1.35	5.1	-0.967	/	7.8	-0.21
Cc1cccc(N(CC(=O)NC2CCCCC2)C(=O)CCC(=O)Nc2ccccn2)c1	-4.19*	/	-0.181	-0.6	/	/
COc1ccc(CCN2C(=O)c3[nH]nc(-c4ccccc4O)c3C2c2ccccc2)cc1OC (configuration not stated)	-0.00579	19.3	0.352	-0.3	7.3	-3.11*
CCOc1ccc(-c2csc(/C(C#N)=C\c3ccc(O)c([N+](=O)[O-])c3)n2)cc1	/	2.4	/	-4.8	/	-2.87
CCOC(=O)/C(=C\c1ccccc1)C(=O)c1cc(C(C)=O)c(Nc2ccccc2)s1	-1.08	0.9	0.00922	-0.6	13.1	-3.05*
